Arbovirus anti: antivirals against arbovirus infection; arbovirus infection cell-based antiviral screen; inhibition, % at 10 µM; 200,000 tested, 0.37% active; AID 1251; in the data active = inhibition above about 30%
Wee1 stabilizer: inhibitors of human Wee1 degradation | reporter increase, % at 5 µM | HeLa Luc-Wee1K328M stability, luciferase luminescence; 100% = proteasome inhibitor MG132 effect | AID 1321 | 220,000 tested, 1.2% active;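 active = activation above the mean of all tested compounds plus 3 SD, set per screening run, cut at about 8.8% in these data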;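 note: cells exposed to compound for 20 h before luminescence read; 0% = DMSO alone and 100% = MG132 at 30 µM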
Target sequence (P30291 whole entry K328M): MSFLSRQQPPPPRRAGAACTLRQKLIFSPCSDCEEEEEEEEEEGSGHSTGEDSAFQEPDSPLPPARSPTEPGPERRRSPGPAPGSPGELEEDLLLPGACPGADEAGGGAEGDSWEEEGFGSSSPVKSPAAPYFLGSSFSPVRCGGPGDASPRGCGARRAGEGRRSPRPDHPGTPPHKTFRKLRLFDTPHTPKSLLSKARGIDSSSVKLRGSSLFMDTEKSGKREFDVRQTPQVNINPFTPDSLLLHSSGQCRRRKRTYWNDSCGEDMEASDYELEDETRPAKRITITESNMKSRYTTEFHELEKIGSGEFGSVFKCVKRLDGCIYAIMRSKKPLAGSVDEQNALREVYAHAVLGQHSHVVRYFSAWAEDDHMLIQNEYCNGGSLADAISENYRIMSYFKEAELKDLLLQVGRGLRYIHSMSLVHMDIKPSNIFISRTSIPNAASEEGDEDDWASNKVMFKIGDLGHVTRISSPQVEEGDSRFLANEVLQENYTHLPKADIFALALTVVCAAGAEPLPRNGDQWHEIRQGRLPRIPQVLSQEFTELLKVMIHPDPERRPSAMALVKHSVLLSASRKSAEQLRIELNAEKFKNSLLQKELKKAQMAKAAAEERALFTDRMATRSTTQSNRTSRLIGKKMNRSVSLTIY
PKD1 kinase inh: PKD1 (human) kinase inhibition; PKD1 kinase fluorescence polarization assay; inhibition, % (no concentration beside the values); 200,000 tested, 0.056% active
Lmaj promast: Leishmania major promastigote growth inhibition | 200,000 tested, 9% active | Leishmania major promastigotes, resazurin fluorescence viability | inhibition, % at 10 µM | AID 1063;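 note: promastigotes grown with compound for 44 hours at 28 °C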
Rad51 HR inh: blocks human Rad51 in homologous recombination. AID 1385. 200,000 tested, 0.085% active. Q06609. inhibition, % at 10 µM. hRad51 DNA strand exchange, fluorescence dequenching;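 active = inhibition above 40% at the single screening dose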;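 note: 0% = DMSO control wells and 100% = blanks with heterologous ssDNA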
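material = hRad51 filaments on single-stranded DNA | reagent = Donor/quencher-labelled 47-bp dsDNA substrate | compound = 10 µM final, single point | schedule = strand-exchange reaction 15 min at room temperature | measured by = fluorescein emission 520 nm, excitation 485 nm | read-out basis = % inhibition versus plate control and blank means | benchmarks = plate controls and plate blanks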
CHOP inhibitor: inhibitors of CHOP induction in ER stress response | inhibition, % at 10 µM | CHO-K1 CHOP-promoter luciferase, tunicamycin-induced, 15-18 h | 220,000 tested, 3.8% active;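 active = compounds that reduced the stress-induced luciferase reporter signal by more than about 70% of percent inhibition, limit read from the data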;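 note: 0% = tunicamycin plus vehicle and 100% = wells without tunicamycin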
An asterisk follows results filed as active; / = not tested or not shown. Most compounds without a hit are left out; they make up all but 12% or so of the library. Cut-off read from the data, not from the text of the source, unless noted: active = inhibition above about 50%; inactive = the rest.

SMILES | Arbovirus anti | Wee1 stabilizer | PKD1 kinase inh | Lmaj promast | Rad51 HR inh | CHOP inhibitor
Cc1cccc(CCNC(=O)C2CCN(S(=O)(=O)c3c(C)noc3C)CC2)c1 | 0.4 | 2.0 | -3.5 | 100.0* | 2.2 | 7.4
O=C(Nc1ccc(N2CCOCC2)c(Cl)c1)c1ccc(Br)o1 | -9.2 | 10.5* | -2.5 | 12.0 | -1.8 | /
O=C(O)CCCC(=O)N1N=C(c2ccccc2)CC1c1cccs1 (stereo unspecified) | / | 1.6 | / | / | -9.6 | -10.1
CC(C)n1c(N2CCN(CC(=O)Nc3ccc4c(c3)OCCO4)CC2)nc2ccccc21 | -6.1 | -2.0 | -8.7 | 51.1* | 1.1 | 16.7
COc1cc(NC(=O)c2cccs2)c(C(=O)OCC(=O)c2cc(C)n(-c3ccccc3)c2C)cc1OC | 2.4 | 4.5 | 10.4 | 19.1 | 6.1 | 85.0*
Cc1ccc(S(=O)(=O)Nc2ccc3c4c(cccc24)CC3)c(C)c1 | / | -0.8 | -0.6 | 5.5 | 1.3 | /
CSc1nc2ccccc2nc1N(C)S(=O)(=O)c1ccc(C)cc1 | / | 0.2 | / | / | 13.7 | 9.2
CCN1CCN(CCOc2cccc(Oc3ccccc3)c2)CC1 | -15.0 | -0.6 | 2.9 | 95.1* | -6.8 | -3.0
c1ccc(CC2CCN(C3=Nc4cccc5cccc3c45)CC2)cc1 | -32.2 | 0.3 | -6.0 | 100.1* | / | 88.4*
Cc1cccc(Cn2c(O)c(N=NC(=S)Nc3ccccc3F)c3ccccc32)c1 | -11.8 | 1.1 | 6.4 | 96.7* | / | -3.2
CC(C)CCNC(=O)C(CC(C)C)N(Cc1ccc2c(c1)OCO2)C(=O)c1snc(C(N)=O)c1N (stereo unspecified) | -11.8 | -2.1 | 3.1 | 92.3* | -0.1 | 21.2
Cc1ccc(S(=O)(=O)N2CCCC2C(=O)Nc2nc3ccccc3s2)cc1 (stereo unspecified) | 8.8 | 2.7 | 1.3 | 18.6 | 0.9 | 23.5
COC(=O)c1sc(-c2ccc(C(C)(C)C)cc2)cc1NC(=O)CSCC(=O)O | / | -3.5 | / | / | / | 76.6*
Cc1onc(-c2ccccc2)c1C(=O)NNC(=S)NC(=O)c1ccc(Cl)cc1Cl | -19.0 | -2.3 | 2.4 | -5.7 | -1.0 | 85.6*
COc1ccc2c(c1)CC/C(=C/c1cc(OC)c(OC)c(OC)c1)C2=O | 6.5 | -2.0 | -0.8 | 40.2 | 12.7 | 28.3
O=C(COc1cc(F)ccc1[N+](=O)[O-])NCCCc1ccccc1 | 7.4 | 1.0 | 5.0 | 0.1 | / | 4.4
COc1ccc(C(=O)/C=C/c2ccc(N3CCCCC3)c([N+](=O)[O-])c2)cc1 | 4.5 | 2.4 | -2.4 | 28.3 | 1.6 | -13.1
O=C(c1ccc(-n2cccc2)cc1)N1CCN(Cc2ccccc2)CC1 | -2.6 | 2.9 | -5.0 | 74.8* | 0.2 | 28.9
CCCOC(=O)c1cc(-c2ccc(C=O)o2)ccc1Cl | -4.0 | 1.1 | -6.7 | 63.9* | 1.1 | 16.4
CC(=O)Nc1cccc(Oc2ncnc3scc(-c4ccccc4)c23)c1 | 45.3* | 4.5 | -11.8 | 6.2 | -2.7 | 29.5
Cc1ccc(Nc2nc(Nc3ccc(C)cc3)nc(SC3=NCCS3)n2)cc1 | -33.7 | -1.7 | 2.2 | 26.2 | / | 90.4*
Cc1ccc(-n2c(SCC(=O)N/N=C/c3c(C)nn(-c4ccccc4)c3C)nc3ccccc3c2=O)cc1 | -5.6 | -0.3 | -10.2 | 12.1 | 0.2 | -28.7
CCOC(=O)c1c(NC(=O)CN2CCCc3ccccc32)sc(C(C)=O)c1C | 1.2 | 2.6 | 2.6 | 0.8 | -14.1 | 93.0*
Cc1c(NC(=S)N2CCN(c3ccc(F)cc3)CC2)c(=O)n(-c2ccccc2)n1C | 0.9 | 3.1 | 3.0 | 0.3 | 2.8 | 17.3
CCOc1cc(/C=N/Nc2cc(C)nc(-n3nc(C)cc3C)n2)ccc1O | / | -2.3 | / | / | 7.3 | -48.3
SMILES | Arbovirus anti | Wee1 stabilizer | PKD1 kinase inh | Lmaj promast | Rad51 HR inh | CHOP inhibitor
NC(=O)NC(=O)COC(=O)CCSc1ccccc1 | 5.9 | -3.8 | 0.4 | -7.9 | -1.7 | 6.3
Cc1ccc(C2C(C#N)=C(N)N(N(C)C)C3=C2C(=O)CCC3)cc1 (stereo unspecified) | 9.2 | -0.7 | -3.4 | 32.2 | 2.2 | 2.3
Cc1ccc(SCc2cc(=O)[nH]c(Nc3nc(C)c4cccc(C)c4n3)n2)cc1 | 3.1 | -1.2 | -0.2 | 7.7 | 1.8 | 33.8
CC(NC(=O)Nc1nnc(C(F)(F)F)s1)(C(F)(F)F)C(F)(F)F | -22.1 | 4.5 | -7.8 | 42.8 | 14.4 | 89.2*
N=c1n(CCCOc2ccccc2Cl)c2ccccc2n1CC(N)=O | / | -0.5 | / | / | -18.4 | -8.9
Cc1ccc(-c2cc(N)n3nc(-c4ccc(C)cc4)cc3n2)cc1 | 1.4 | -0.1 | 0.3 | 5.5 | / | 74.3*
CN(C)CCOc1ccccc1-c1ccccc1 | 4.5 | -1.1 | 4.6 | 5.7 | -6.7 | 16.9
CC1Cc2ccccc2N1CC(=O)NC(=O)NC1CCCC1 (stereo unspecified) | 4.6 | 2.4 | -0.6 | 97.5* | -8.6 | 17.8
Cc1cccc2cc(C#N)c(N3CCN(C)CC3)nc12 | -4.6 | -4.1 | -7.7 | 17.6 | -10.9 | -1.2
O=c1[nH]c2ccc(Cl)cc2c(-c2ccccc2)c1N1CCN(c2ccccn2)CC1 | -0.6 | -0.6 | 4.0 | 33.4 | 1.8 | 70.6*
CCc1c(C)sc(NC(=O)Cn2nc(C(F)(F)F)c3c2CCCC3)c1C#N | -5.3 | 3.0 | -13.5 | -7.4 | 0.2 | 93.3*
COc1ccccc1N1CCN(C(=O)COc2ccc(S(=O)(=O)NC(C)(C)C)cc2)CC1 | 3.6 | 0.2 | -2.5 | 12.4 | / | -0.7
COc1cc2cc3c(N)c(C(=O)Nc4sc(C)c(C)c4C#N)sc3nc2cc1OC | -13.3 | 2.3 | -6.3 | -4.4 | -3.5 | 80.9*
CCC1(c2ccc(Cl)cc2)NC(=O)N(Cc2ccc(C(=O)OC)cc2)C1=O (stereo unspecified) | 15.2 | 2.9 | 3.6 | 23.2 | 5.0 | -0.8
COc1ccc2c(c1)cc(C(=O)O)n2C | 4.4 | -1.9 | 0.7 | -2.3 | -2.5 | -11.8
CC(C)c1ccc(/C=N/NC(=O)c2ccccc2Cl)cc1 | -18.4 | 8.9* | 0.5 | 1.2 | 7.0 | 15.5
Cc1ccc(NC(=O)CN(c2ccc(Cl)cc2)S(=O)(=O)c2cc([N+](=O)[O-])ccc2Cl)c(C)c1 | -7.7 | 0.6 | 5.3 | 98.3* | 23.2 | 15.4
CCOC(=O)c1ccc(NC(=O)Cn2ncc(Cl)c(Cl)c2=O)cc1 | -37.8 | -0.8 | 6.8 | 95.6* | -4.8 | 107.9*
CCSCC1COC(c2cccn2Cc2ccc(C)cc2)=N1 (stereo unspecified) | 8.4 | -1.1 | -0.7 | 6.4 | 19.3 | 76.5*
CC(C)(C)c1ccc(C(=O)Nc2cccc([N+](=O)[O-])c2)cc1 | -2.4 | 3.4 | -10.9 | 4.0 | 9.6 | 50.5
CCOC(=O)c1cc2c(=O)n3ccccc3nc2n(CCOC)c1=NC(=O)c1c(-c2c(F)cccc2Cl)noc1C | -23.3 | 0.4 | -5.4 | 67.1* | -7.7 | -2.5
COc1ccc(-c2nsc3c(N4CCCCC4C)ncnc23)cc1 (stereo unspecified) | 9.1 | -3.9 | -3.1 | -1.2 | -7.0 | 92.7*
OC1(c2cccc(C(F)(F)F)c2)CCN(c2ccc(-c3ccccc3)nn2)CC1 | 20.0 | 8.3 | -0.8 | -2.2 | 2.7 | 84.6*
COc1cc(CNCCc2c[nH]c3ccccc23)ccc1OCc1ccc(F)cc1 | -41.6 | -0.5 | -11.2 | 100.4* | -3.2 | 88.0*
CCC(CC)C(=O)OCC(=O)Nc1cccc([N+](=O)[O-])c1 | 6.7 | -2.6 | -1.3 | -4.3 | 8.4 | 25.2
CC(C)(C)c1ccc(NC(=O)CNC2CCCc3ccccc32)cc1 (stereo unspecified) | 24.2 | -1.6 | 4.8 | 2.4 | 38.0 | 91.4*
CC1(C)C2CCC1(C)C(OCCNCCOC(=O)Nc1ccccc1)C2 (stereo unspecified) | / | 2.0 | / | / | 6.5 | 1.6
Cc1ccc(O)c(-c2cc(C(F)(F)C(F)F)[nH]n2)c1 | 34.3* | -0.7 | -11.9 | 0.6 | -3.8 | 55.0
N#CC(C(=S)Nc1ccccc1)c1nc2ccccc2[nH]1 (stereo unspecified) | / | 0.8 | / | / | 4.0 | -138.9
